Source: ChEMBL document CHEMBL1135284 (Bioorg Med Chem Lett, 2002)

Columns and labels:
[1] = test system: Rattus norvegicus; experiment: Thrombin time was determined after (iv) bolus dose of 0.75 mg/kg followed by an infusion of 50 ug/kg/min in rat arterial thrombosis model; type: functional
[2] = Oral bioavailability; type: ADME, organism-based; conditions: rat, in vivo
How it was run: (§1)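 Conscious rats dosed by oral route (30 mg/kg) and iv bolus (0.15 mg/kg). Thrombin time tracked over time after each dose. %F derived by comparing areas under the TT-versus-time curves for the two routes.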

[3] = test system: Rattus norvegicus; experiment: Mean occlusion time after (iv) bolus dose of 0.75 mg/kg followed by an infusion of 50 ug/kg/min was determined in rat arterial thrombosis model; type: functional
[4] = test system: Rattus norvegicus; experiment: Activated partial thromboplastin time was determined after (iv) bolus dose of 0.75 mg/kg followed by an infusion of 50 ug/kg/min in rat arterial thrombosis model; type: functional
[5] = Bioavailability was reported; type: ADME, organism-based; conditions: rat, in vivo; how it was run: as §1

Row | SMILES | TT [1] | bioavailability [2] | MOT [3] | aPTT [4] | bioavailability [5]
1 | N/C(=N/O)N1CCC(CNC(=O)[C@@H]2CC[C@H]3CN(S(=O)(=O)CCc4ccccc4)CC(=O)N32)CC1 | 146 s | 2.7% | 49 min | 25 s | –
2 | N[C@H]1CC[C@H](CNC(=O)[C@@H]2CC[C@H]3CN(S(=O)(=O)C(c4ccccc4)c4ccccc4)CC(=O)N32)CC1 | 216 s | – | >60 min | 44 s | –
3 | N[C@H]1CC[C@H](CNC(=O)[C@@H]2CC[C@H]3CN(S(=O)(=O)CC(c4ccccc4)c4ccccc4)CC(=O)N32)CC1 | 150 s | – | 37 min | 35 s | 1.5%
4 | Cc1cc(C(=N)N)ccc1CNC(=O)[C@@H]1CC[C@H]2CN(S(=O)(=O)C(c3ccccc3)c3ccccc3)CC(=O)N21 | 354 s | – | >60 min | 42 s | –
5 | N=C(N)c1ccc(CNC(=O)[C@@H]2CC[C@H]3CN(S(=O)(=O)Cc4ccccc4)CC(=O)N32)cc1 | – | ~0.5% | – | – | –
6 | N=C(N)N1CCC(CNC(=O)[C@@H]2CC[C@H]3CN(S(=O)(=O)CC(c4ccccc4)c4ccccc4)CC(=O)N32)CC1 | 214 s | 2.2% | 36 min | 35 s | –
7 | N/C(=N/O)N1CCC(CNC(=O)[C@@H]2CC[C@H]3CN(S(=O)(=O)C(c4ccccc4)c4ccccc4)CC(=O)N32)CC1 | 230 s | 1.9% | 46 min | 28 s | –
8 | N/C(=N/O)N1CCC(CNC(=O)[C@@H]2CC[C@H]3CN(S(=O)(=O)CC(c4ccccc4)c4ccccc4)CC(=O)N32)CC1 | 148 s | 0.7% | 45 min | 26 s | –
9 | N=C(N)N1CCC(CNC(=O)[C@@H]2CC[C@H]3CN(S(=O)(=O)C(c4ccccc4)c4ccccc4)CC(=O)N32)CC1 | 154 s | – | 52 min | 28 s | –
10 | N=C(N)N1CCC(CNC(=O)[C@@H]2CC[C@H]3CN(C(=O)CC(c4ccccc4)c4ccccc4)CC(=O)N32)CC1 | 85 s | – | 21 min | 29 s | –
11 | N=C(N)c1ccc(CNC(=O)[C@@H]2CC[C@H]3CN(S(=O)(=O)C(c4ccccc4)c4ccccc4)CC(=O)N32)cc1 | 631 s | – | 51 min | 54 s | –
12 | Nc1ccc(CNC(=O)[C@@H]2CC[C@H]3CN(S(=O)(=O)CC(c4ccccc4)c4ccccc4)CC(=O)N32)cn1 | 51 s | – | 30 min | 19 s | –
13 | N=C(N)c1ccc(CNC(=O)[C@@H]2CC[C@H]3CN(S(=O)(=O)CC(c4ccccc4)c4ccccc4)CC(=O)N32)cc1 | 636 s | – | >60 min | 74 s | –
14 | N/C(=N\O)N1CCC(CNC(=O)[C@@H]2CC[C@H]3CN(S(=O)(=O)Cc4ccccc4)CC(=O)N32)CC1 | – | ~0.5% | – | – | –
15 | Cc1nc(N)ccc1CNC(=O)[C@@H]1CC[C@H]2CN(S(=O)(=O)C(c3ccccc3)c3ccccc3)CC(=O)N21 | 102 s | – | >60 min | 27 s | –
16 | N/C(=N/O)N1CCC(CNC(=O)[C@@H]2CC[C@H]3CN(C(=O)CC(c4ccccc4)c4ccccc4)CC(=O)N32)CC1 | 63 s | – | 35 min | 23 s | –
17 | N=C(N)[C@H]1CC[C@H](CNC(=O)[C@@H]2CC[C@H]3CN(S(=O)(=O)C(c4ccccc4)c4ccccc4)CC(=O)N32)CC1 | 724 s | 0.1% | 44 min | 54 s | –
